Broadly, the IC50 is the concentration needed to halve the response being measured. The term GI50 denotes the concentration giving 50% growth inhibition.

Data on one compound can be found in ChEMBL document CHEMBL4270537, “Design and biological evaluation of novel triaryl pyrazoline derivatives with dioxane moiety for selective BRAFV600E inhibition” (Eur J Med Chem, 2018).

Some results are limits rather than exact numbers.

Data set [1] has as its system A-375. As to the kind of experiment: Cell cycle arrest in human A375 cells assessed as accumulation at G1 phase at 10 uM after 24 hrs by propidium iodide staining based flow cytometry (reference value: 73.6%). In kind it is functional.
The subject of data set [2] is A-375. As to the kind of experiment: Induction of apoptosis in human A375 cells assessed as late apoptotic cells at 5 uM after 24 hrs by Annexin V-FITC/PI staining based flow cytometry (reference value: 4.26%). In kind it is functional.
Data set [3] relates to A-375. As to the kind of experiment: Induction of apoptosis in human A375 cells assessed as early apoptotic cells at 2 uM after 48 hrs by Annexin V-FITC/PI staining based flow cytometry (reference value: 5.42%). The format is functional. Put shortly:
(§1)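 Apoptosis time course. A375 cells in 24-well plates (about 10⁵/well) at 2 µM for 0, 24, 48 and 72 h. Harvested by trypsin, washed in PBS, stained 15 min at room temperature in the dark with Annexin V-FITC/PI, analysed by flow cytometry.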
A general note: A flow cytometer gives signals particle by particle.

Data set [4] deals with A-375. In words: Induction of apoptosis in human A375 cells assessed as viable cells at 2 uM after 48 hrs by Annexin V-FITC/PI staining based flow cytometry (reference value: 89.4%). The format is functional. To be noted: A-375, 48 h, read-out: Activity.
Data set [5] concerns A-375. As to the kind of experiment: Induction of apoptosis in human A375 cells assessed as viable cells at 20 uM after 24 hrs by Annexin V-FITC/PI staining based flow cytometry (reference value: 88.7%). In kind it is functional. The note with it: A-375, 24 h, read-out: Activity.
Data set [6] relates to A-375. As to the kind of experiment: Induction of apoptosis in human A375 cells assessed as necrotic cells at 2.5 uM after 24 hrs by Annexin V-FITC/PI staining based flow cytometry (reference value: 1.61%). In kind it is functional.
The subject of a further data set is Mus musculus. In words: Toxicity in nude mouse xenografted with human A375 cells assessed as body weight loss at 5 to 10 mg/kg, ip administered every second day for 14 days and measured every 2 days. In kind it is organism-based. To be noted: in vivo. Put shortly:
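Nude mice bearing subcutaneous right-flank A375 xenografts (3×10⁶ cells in cold PBS) were randomized into groups of 5 at about 100 mm³. Compounds were suspended in olive oil and given intraperitoneally every second day for 14 days. Body weight was recorded every two days.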

The target of data set [7] is Serine/threonine-protein kinase B-raf (Homo sapiens, UniProt P15056). In words: Inhibition of recombinant human full length GST-tagged wild type BRAF expressed in baculovirus expression system using recombinant human full length N-terminal His-tagged MEK1 as substrate preincubated for 1 hr followed by substrate addition measured after 25 mins.
Serine/threonine-protein kinase B-raf, sequence (P15056 whole entry): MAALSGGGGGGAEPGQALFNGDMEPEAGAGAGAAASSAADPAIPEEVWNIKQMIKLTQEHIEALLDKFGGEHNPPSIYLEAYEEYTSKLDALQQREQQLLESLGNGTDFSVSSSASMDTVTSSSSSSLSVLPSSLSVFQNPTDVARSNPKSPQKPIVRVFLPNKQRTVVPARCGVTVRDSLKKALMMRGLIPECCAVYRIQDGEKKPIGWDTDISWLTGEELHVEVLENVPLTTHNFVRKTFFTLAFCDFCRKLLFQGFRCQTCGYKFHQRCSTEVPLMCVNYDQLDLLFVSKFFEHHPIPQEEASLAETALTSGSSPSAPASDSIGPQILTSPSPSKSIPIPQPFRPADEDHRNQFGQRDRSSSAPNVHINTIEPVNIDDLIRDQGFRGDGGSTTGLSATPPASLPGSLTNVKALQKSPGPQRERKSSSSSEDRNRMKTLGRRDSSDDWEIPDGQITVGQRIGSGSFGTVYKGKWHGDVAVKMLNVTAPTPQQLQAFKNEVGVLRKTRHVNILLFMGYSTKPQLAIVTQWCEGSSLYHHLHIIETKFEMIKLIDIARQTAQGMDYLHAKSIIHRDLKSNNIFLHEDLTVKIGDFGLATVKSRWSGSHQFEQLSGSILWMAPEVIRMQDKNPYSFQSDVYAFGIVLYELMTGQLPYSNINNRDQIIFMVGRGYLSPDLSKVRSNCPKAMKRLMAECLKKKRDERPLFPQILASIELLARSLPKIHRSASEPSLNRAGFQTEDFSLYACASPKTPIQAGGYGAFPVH
Data set [8] can be described thus: Cytotoxicity against human LO2 cells assessed as decrease in cell viability after 48 hrs by MTT assay. The format is cell-based, L02. Put shortly:
(§2)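 MTT reduction assay. Cell lines grown to log phase in DMEM with 10% FBS (A375 in DMEM with sodium pyruvate added), seeded at 10⁴ cells/well in 96-well plates. Three replicate wells per concentration, each assay run three times, GI50 averaged.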

Data set [9] deals with A-375. As to the kind of experiment: Induction of apoptosis in human A375 cells assessed as necrotic cells at 2 uM after 72 hrs by Annexin V-FITC/PI staining based flow cytometry (reference value: 1.55%). The format is functional.
Data set [10] deals with A-375. As to the kind of experiment: Cell cycle arrest in human A375 cells assessed as accumulation at G2/M phase at 20 uM after 24 hrs by propidium iodide staining based flow cytometry (reference value: 5.1%). In kind it is functional.
In data set [11] the test system is A-375. As to the kind of experiment: Induction of apoptosis in human A375 cells assessed as viable cells at 2 uM after 24 hrs by Annexin V-FITC/PI staining based flow cytometry (reference value: 89.4%). The format is functional. The note with it: A-375, 24 h, read-out: Activity.
The subject of the next data set is HCT-116. In words: Antiproliferative activity against human HCT116 cells after 48 hrs by MTT assay. In kind it is functional. The note with it: HCT-116, 48 h. The method, boiled down: as §2
For orientation: Tetrazolium dyes change colour on reduction, which living cells bring about.

Data set [12] concerns A-375. As to the kind of experiment: Induction of apoptosis in human A375 cells after 24 to 72 hrs by Annexin V-FITC/PI staining based flow cytometry. The format is functional, cell-based. Put shortly: as §1
Data set [13] addresses Mitogen-activated protein kinase 8 (Homo sapiens, UniProt P45983). As to the kind of experiment: Inhibition of N-terminal flag-tagged JNK1 (unknown origin) expressed in baculovirus expression system after 60 mins in presence of [gamma-32P]ATP by topcount scintillation method. Put shortly: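 Baculovirus-expressed N-terminal FLAG-tagged kinases in 25 mM HEPES pH 7.5, 10 mM Mg acetate, 1 mM DTT, 0.5 µM ATP plus [γ-³²P]ATP, 50 µL. p38α: 100 ng enzyme, MBP substrate. JNK1: 10 ng enzyme, 1 µg c-Jun. Compound and enzyme preincubated 5 min, ATP started the reaction, 60 min at 30 °C. Stopped with 10% TCA, filtered, washed with 3% phosphoric acid, counted by TopCount.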

Data set [14] concerns Serine/threonine-protein kinase B-raf (Homo sapiens), P15056 [V600E]. In words: Inhibition of BRAF V600E mutant in human A375 cells assessed as decrease in ERK1/2 phosphorylation after 30 mins by Western blot analysis. In kind it is cell-based. Put shortly: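 A375 cells treated with compound at 0, 0.05, 0.1 and 0.5 µM, then PBS-rinsed and lysed in RIPA with protease inhibitors on ice for 30 min. Lysate was cleared at 12,000 g, 4 °C, and protein assayed by BCA. Samples run on SDS-PAGE and transferred to PVDF. Membranes were milk-blocked, probed with primary antibody (1:500) overnight at 4 °C, then secondary antibody (1:5000) for 1 h at room temperature.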
Serine/threonine-protein kinase B-raf (Homo sapiens), P15056 [V600E], sequence (P15056 whole entry V600E): as the sequence (P15056 whole entry) above, with V600E counted along it
In general terms: In western blotting, separated proteins are transferred to a membrane and probed.

Data set [15] has as its system A-375. As to the kind of experiment: Cell cycle arrest in human A375 cells assessed as accumulation at S phase at 2 uM after 24 hrs by propidium iodide staining based flow cytometry (reference value: 21.3%). In kind it is functional.
Data set [16] is described as follows: Effect on total ERK1/2 protein level in human WM1361 cells after 30 mins by Western blot analysis. To be noted: 0.5 h. In kind it is ADME, cell-based. The method, boiled down:
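Western blot. Cells rinsed in cold PBS, lysed 30 min on ice in RIPA with protease inhibitors (1:100), cleared at 12,000 g, 4 °C. Protein measured by BCA, resolved by SDS-PAGE, transferred to PVDF, blocked in skim milk. Primary antibodies 1:500 overnight at 4 °C; secondary 1:5000 for 1 h at room temperature.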

Data set [17] relates to A-375. As to the kind of experiment: Cell cycle arrest in human A375 cells assessed as accumulation at G2/M phase at 2 uM after 24 hrs by propidium iodide staining based flow cytometry (reference value: 5.1%). In kind it is functional.
Data set [18] concerns A-375. In words: Induction of apoptosis in human A375 cells assessed as early apoptotic cells at 2 uM after 24 hrs by Annexin V-FITC/PI staining based flow cytometry (reference value: 5.42%). The format is functional. The method, boiled down:
as §1

The target in data set [19] is RAF proto-oncogene serine/threonine-protein kinase (Homo sapiens, UniProt P04049, Y340D/Y341D). In words: Inhibition of recombinant human GST-tagged c-RAF (306 to 648 residues) Y340D/Y341D mutant expressed in baculovirus expression system using recombinant human full length N-terminal His-tagged MEK1 as substrate preincubated for 1 hr followed by substrate addition measured after 25 mins.
RAF proto-oncogene serine/threonine-protein kinase, sequence (P04049 whole entry Y340D/Y341D, the tested form may be a part): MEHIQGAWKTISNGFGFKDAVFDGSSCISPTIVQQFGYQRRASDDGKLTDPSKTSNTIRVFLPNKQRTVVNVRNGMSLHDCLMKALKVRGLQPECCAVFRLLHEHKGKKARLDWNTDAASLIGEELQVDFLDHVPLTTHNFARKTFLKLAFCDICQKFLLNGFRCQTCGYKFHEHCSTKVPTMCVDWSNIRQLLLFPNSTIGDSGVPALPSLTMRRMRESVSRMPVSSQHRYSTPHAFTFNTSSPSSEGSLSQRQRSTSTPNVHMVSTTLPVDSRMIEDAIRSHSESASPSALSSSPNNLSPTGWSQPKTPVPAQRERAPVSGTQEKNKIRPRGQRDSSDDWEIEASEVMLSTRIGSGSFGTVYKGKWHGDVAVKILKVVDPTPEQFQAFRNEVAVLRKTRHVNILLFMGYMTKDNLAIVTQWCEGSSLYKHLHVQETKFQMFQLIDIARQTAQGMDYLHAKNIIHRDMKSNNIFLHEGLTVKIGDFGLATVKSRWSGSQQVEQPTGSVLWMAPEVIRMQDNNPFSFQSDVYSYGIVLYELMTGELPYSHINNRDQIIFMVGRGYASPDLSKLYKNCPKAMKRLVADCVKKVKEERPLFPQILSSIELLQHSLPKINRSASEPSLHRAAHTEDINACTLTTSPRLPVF

For data set [20], the system named is A-375. As to the kind of experiment: Cell cycle arrest in human A375 cells assessed as accumulation at S phase at 2.5 uM after 24 hrs by propidium iodide staining based flow cytometry (reference value: 21.3%). The format is functional.
The test system of data set [21] is A-375. In words: Cell cycle arrest in human A375 cells assessed as accumulation at S phase at 20 uM after 24 hrs by propidium iodide staining based flow cytometry (reference value: 21.3%). In kind it is functional.
Data set [22] has as its system A-375. In words: Induction of apoptosis in human A375 cells assessed as necrotic cells at 5 uM after 24 hrs by Annexin V-FITC/PI staining based flow cytometry (reference value: 1.61%). The format is functional.

Mitogen-activated protein kinase 8, sequence (P45983 whole entry): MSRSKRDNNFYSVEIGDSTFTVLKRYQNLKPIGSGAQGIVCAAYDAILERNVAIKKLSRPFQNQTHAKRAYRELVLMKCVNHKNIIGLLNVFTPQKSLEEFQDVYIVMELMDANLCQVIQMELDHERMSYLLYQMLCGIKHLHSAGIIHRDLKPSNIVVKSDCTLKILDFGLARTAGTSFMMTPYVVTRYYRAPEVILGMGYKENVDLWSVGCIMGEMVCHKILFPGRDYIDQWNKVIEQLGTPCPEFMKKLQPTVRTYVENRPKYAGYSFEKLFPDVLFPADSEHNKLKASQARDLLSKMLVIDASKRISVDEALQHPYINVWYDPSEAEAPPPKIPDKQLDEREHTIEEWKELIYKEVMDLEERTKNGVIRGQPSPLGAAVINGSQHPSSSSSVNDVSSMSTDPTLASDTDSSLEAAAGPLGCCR

In the case of `COc1cccc(C2=NN(C(=S)Nc3ccccc3)C(c3ccc4c(c3)OCCO4)C2)c1` (centres undefined), the Activity in the data set on A-375 [1] is listed as 68.1%; with A-375 [2], 8.1%; in the data set with A-375 [3], 17.1%; in the data set with A-375 [6], 3.46%; in the data set with Mus musculus, “Non-Toxic”; in the data set with A-375 [9] it was 2.24%. Besides, the Activity in the data set with A-375 [10] is 30.2%; with A-375 [12], “Dose-dependent effect”; in the data set with A-375 [15], 17.3%; in data set [16], “Non-Toxic”; in the data set with A-375 [17], 10.3%; in the data set on A-375 [18], 10.9%. Besides, the Activity turned out to be 19.5% in the data set on A-375 [20], 16.9% in the data set with A-375 [21] and 3.6% in the data set on A-375 [22]. Moreover, the viability at 2 µM turned out to be 74.5% with A-375 [4] and 80.8% in the data set on A-375 [11]. Moreover, the viability at 20 µM in the data set with A-375 [5] was determined as 36.2%. For the same compound, the IC50 in data set [7], in data set [13] and in data set [19] was > 200 µM each time. In addition, the GI50 at 48 h in data set [8] was > 200 µM. In the data set with HCT-116, the GI50 is > 200 µM. For the same compound, the inhibition result in [14] was “Dose-dependent effect”.
